CaV13 FRET inh: Disruptors of the CACNA1D IQ motif to Ca2+-dependent inactivation inhibitor domain association, primary screening, Förster resonance energy transfer in intact living …; inhibition, % at 12.3 µM; HEK cells, CFP/YFP FRET ICDI-IQ, plate reader, 10 min; percent FRET-ratio fall versus neutral wells; AID 743397; 340,000 compounds, 0.098% hits;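 active = mean replicate inhibition of at least 30% and at least 1% of replicates passing that level; inconclusive = only one of the two criteria is met; inactive = neither criterion is met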;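 also: 0% = median of the neutral control wells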
Runt-SMMHC FRET: blocks binding of human RUNX1 Runt domain to CBFb-SMMHC | Cerulean-Runt/Venus-CBFb-SMMHC FRET ratio 530/480, 1 h | inhibition, % at 20 µM | 220,000 compounds, 0.74% hits;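 active = mean inhibition across duplicate retests at 20 µM reaching about 50%, limit read from the data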;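 also: 0% = DMSO wells and 100% = wells with excess untagged CBFb-SMMHC; inhibitors lower the FRET ratio by blocking Runt binding to CBFb-SMMHC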
Runt-CBFb FRET: inhibitors of human RUNX1 Runt domain binding to CBFb | Q01196+Q13951 | Cerulean-Runt/Venus-CBFb FRET ratio 530/480, 1 h | inhibition, % at 20 µM | 220,000 compounds, 0.46% hits | AID 1496;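 active = inhibition over about 50% at 20 µM in the single-dose screen, limit read from the data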;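 also: 0% = DMSO wells and 100% = excess unlabeled CBFb competitor control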
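Reagent – Venus-CBFb binding partner, 100 nM · Assay system – Cerulean-tagged RUNX1 Runt domain (FRET donor) fusion protein · Input – 100 nM per protein · Incubation – two 1 h room-temperature incubations shielded from light · Measured by – FRET fluorescence · Medium – Tris buffer pH 7.5 with salts and BSA · Benchmarks – unlabeled CBFb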
Hck-Nef inh: inhibitors of human Hck kinase activated by Nef | Recombinant Hck-YEEI plus Nef, Z-Lyte FRET kinase assay | 220,000 compounds, 0.68% hits | inhibition, % at 20 µM;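 active = Hck-Nef kinase inhibition above about 50%, limit read from the data; inactive = inhibition below that limit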;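 also: 0% = DMSO with Hck plus Nef and 100% = Hck alone without Nef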
Target sequence (P08631 whole entry, looked up): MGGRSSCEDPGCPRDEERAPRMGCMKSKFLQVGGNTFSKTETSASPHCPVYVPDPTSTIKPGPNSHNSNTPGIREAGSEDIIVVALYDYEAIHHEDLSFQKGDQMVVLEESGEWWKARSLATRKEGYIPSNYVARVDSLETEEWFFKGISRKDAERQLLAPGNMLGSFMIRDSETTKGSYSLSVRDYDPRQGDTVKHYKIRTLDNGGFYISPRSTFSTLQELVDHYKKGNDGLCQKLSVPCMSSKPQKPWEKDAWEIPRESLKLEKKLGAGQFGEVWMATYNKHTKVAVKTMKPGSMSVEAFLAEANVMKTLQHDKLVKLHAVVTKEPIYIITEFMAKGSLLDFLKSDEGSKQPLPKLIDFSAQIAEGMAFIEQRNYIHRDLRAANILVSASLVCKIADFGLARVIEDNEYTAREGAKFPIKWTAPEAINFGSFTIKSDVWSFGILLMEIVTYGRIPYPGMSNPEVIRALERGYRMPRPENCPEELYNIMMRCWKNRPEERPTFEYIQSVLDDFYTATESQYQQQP
RanGTP-Impb inh: inhibitors of RanGTP-importin-beta interaction, primary screen, biochemical, FRET, CFP-Ran, YFP-importin-beta, homogeneous; AID 2216; inhibition, % (no concentration beside the values); 300,000 compounds, 1.1% hits; cell-free CFP-Ran/YFP-importin-beta FRET ratio;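 active = more than half of the replicate wells show a fall in the fluorescence ratio signal beyond about 16%, limit read from the data, passing the limit was not always enough; inconclusive = exactly half of the replicate wells pass the set limit; inactive = fewer than half of replicates pass the limit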;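 also: 0% = DMSO wells and 100% = Ran loaded with GDP instead of GTP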
YIC counter: counter-screen for RanGTP-importin-beta inhibitors: YIC FRET probe. Purified YIC probe, intramolecular FRET ratio YFP/CFP. 1,000 compounds, 40% hits. shares compounds with RanGTP-Impb inh. AID 435026. IC50, µM;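 active = fitted half-maximal inhibitory concentration no more than tenfold above the top dose tested; inconclusive = flat fit with 30 to 70% activity, or poor fit; inactive = half-maximal concentration beyond tenfold above the top dose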
Starred values were filed as active, the others as inactive. A selection: hits, their analogues and other compounds. The true share with any hit is near 1.5%.

Screening NS(=O)(=O)c1ccc(C(=O)Nc2ccc(-c3nc4cccnc4s3)cc2)cc1 returned CaV13 FRET inh -4, Runt-SMMHC FRET -18, Runt-CBFb FRET -13, Hck-Nef inh 23 and RanGTP-Impb inh 3.
Screening CCOC(=O)N/N=C(\C)c1ccc(Oc2ncccn2)cc1 returned CaV13 FRET inh -8 and RanGTP-Impb inh 2.
`COc1cc(C(=O)NCCNc2nc3cc(C)ccc3cc2C#N)cc(OC)c1OC` gave CaV13 FRET inh -19, RanGTP-Impb inh 17* and YIC counter 30*.
`Nc1c(S(=O)(=O)c2ccccc2)c2nc3ccccc3nc2n1CCN1CCOCC1` gave CaV13 FRET inh -5, Runt-SMMHC FRET 7, Runt-CBFb FRET 1, Hck-Nef inh 19 and RanGTP-Impb inh 3.
`Oc1ccc(/C=N/Nc2ccc3ccccc3c2)c(O)c1` gave CaV13 FRET inh 3, Runt-SMMHC FRET 33, Runt-CBFb FRET 15, Hck-Nef inh 28, RanGTP-Impb inh 16* and YIC counter >50.
`CC1(C)CC(=O)C/C(=N\NC(=O)C2CC23CCC3)C1` (stereo unspecified) gave CaV13 FRET inh -4, Runt-SMMHC FRET 1, Runt-CBFb FRET 2, Hck-Nef inh 1, RanGTP-Impb inh 18* and YIC counter >50.
`CCN(CC)S(=O)(=O)c1ccc(/C=C/C(=O)Nc2ccc(F)cc2F)cc1` gave CaV13 FRET inh -4, Runt-SMMHC FRET 0, Runt-CBFb FRET 0, Hck-Nef inh 1, RanGTP-Impb inh 21* and YIC counter >50.
For CCN(CC)C(=O)C1CCCN(c2ccc([N+](=O)[O-])cc2/C=N/NC(=O)c2cccc(Br)c2)C1 (stereo unspecified) the results were CaV13 FRET inh -7, Runt-SMMHC FRET -6, Runt-CBFb FRET -3, Hck-Nef inh 5 and RanGTP-Impb inh 5.
For CC(C)SCC(=O)Nc1ncc2c(n1)-c1ccccc1CC2 the results were CaV13 FRET inh -2, Runt-SMMHC FRET 18, Runt-CBFb FRET 7, Hck-Nef inh 31, RanGTP-Impb inh 18* and YIC counter 3.5*.
`COc1ccc([N+](=O)[O-])cc1NC(=O)CSc1ncccn1` gave CaV13 FRET inh -4, Runt-SMMHC FRET -1, Runt-CBFb FRET 2, Hck-Nef inh -11, RanGTP-Impb inh 20* and YIC counter >50.
O=C(NCCN1CCOCC1)C1CCCN(S(=O)(=O)c2ccc(F)cc2)C1 (stereo unspecified) was read as RanGTP-Impb inh -1.
COc1ccccc1NC(=O)CN1CCN(CC(=O)Nc2ccc(F)cc2)CC1 was read as CaV13 FRET inh -5, Runt-SMMHC FRET -5, Runt-CBFb FRET 0 and Hck-Nef inh -9.
`COC(=O)c1cc(OC)c(OC)cc1NC(=O)c1cc(-c2ccccc2)nc2ccccc12` gave CaV13 FRET inh -7, Runt-SMMHC FRET -4, Runt-CBFb FRET 0, Hck-Nef inh 22 and RanGTP-Impb inh 1.
Nc1nc(CSc2nnnn2-c2ccc(Cl)cc2)nc(N2CCOCC2)n1 was read as CaV13 FRET inh -5, Runt-SMMHC FRET -4, Runt-CBFb FRET -4, Hck-Nef inh 0, RanGTP-Impb inh 20* and YIC counter >50.
C/C(=N\NC(=S)NCCc1ccccc1)c1cccc(Br)c1 was read as CaV13 FRET inh -7, Runt-SMMHC FRET -4, Runt-CBFb FRET 3, Hck-Nef inh -4 and RanGTP-Impb inh 0.
`COc1ccc(NC(=O)c2cc3ccc(O)cc3o/c2=N\O)cc1` gave CaV13 FRET inh -3, RanGTP-Impb inh 28* and YIC counter 51*.
`CS(=O)(=O)N(CC(=O)NCCSCc1ccco1)c1ccc(Cl)cc1` gave CaV13 FRET inh -2, Runt-SMMHC FRET -1, Runt-CBFb FRET 3, Hck-Nef inh 19, RanGTP-Impb inh 16* and YIC counter >50.
Cc1cccc2cc(C#N)c(SCC(=O)NCC3CCCO3)nc12 (stereo unspecified) was read as CaV13 FRET inh 0, Runt-SMMHC FRET -1, Runt-CBFb FRET -3, Hck-Nef inh 1 and RanGTP-Impb inh 3.
`COc1ccc(-c2nc3ccc(C(=O)NCC(OC)OC)cc3nc2-c2ccc(OC)c(OC)c2)cc1OC` gave CaV13 FRET inh -23 and RanGTP-Impb inh 1.
`CCN1CCc2nc(NC(=O)CC(c3ccccc3)c3ccccc3)sc2C1` gave Runt-SMMHC FRET 60*, Runt-CBFb FRET 6, Hck-Nef inh 13, RanGTP-Impb inh 31* and YIC counter 16*.
`CC(C)C(=O)NC(Nc1ccc(S(N)(=O)=O)cc1)C(Cl)(Cl)Cl` (stereo unspecified) gave CaV13 FRET inh -3, Runt-SMMHC FRET 0, Runt-CBFb FRET -2, Hck-Nef inh 2 and RanGTP-Impb inh 5.
Screening CC(C)N(Cc1nc2ccccc2c(=O)[nH]1)C(=O)c1ccc(NC(=O)CSc2nnnn2C)cc1 returned CaV13 FRET inh -3.
`O=C(CN1CCN(C/C=C/c2ccccc2)CC1)NC(=O)NC1CCCCC1` gave CaV13 FRET inh -20, Runt-SMMHC FRET 0, Runt-CBFb FRET -3, Hck-Nef inh 18, RanGTP-Impb inh 29* and YIC counter >50.
Screening NS(=O)(=O)c1ccc(CCNC(=O)C2CCN(S(=O)(=O)c3ccc(Br)s3)CC2)cc1 returned CaV13 FRET inh -3, Runt-SMMHC FRET 3, Runt-CBFb FRET -1, Hck-Nef inh 17, RanGTP-Impb inh 24* and YIC counter >50.
For Cc1ncoc1C(=O)NC1CC(C)(C)Cc2c1cnn2-c1ccc(F)cc1 (stereo unspecified) the results were CaV13 FRET inh -8 and RanGTP-Impb inh -8.
COC(=O)c1ccc(C2C(C#N)=C(N)Oc3cc(N)ccc32)cc1 (stereo unspecified) was read as CaV13 FRET inh -3 and RanGTP-Impb inh -9.
CCSc1nnc(NC(=O)CSc2nccn2-c2cccc(C)c2C)s1 was read as CaV13 FRET inh 0, Runt-SMMHC FRET 3, Runt-CBFb FRET -2, Hck-Nef inh -1 and RanGTP-Impb inh -1.
`C=COC(=O)CSc1nc(-c2cccs2)ccc1C#N` gave CaV13 FRET inh -8, Runt-SMMHC FRET -22, Runt-CBFb FRET -4 and Hck-Nef inh -1.
For CCc1cc2c3c(c(=O)oc2cc1OC(C)C(=O)O)CCCC3 (stereo unspecified) the results were CaV13 FRET inh -2 and RanGTP-Impb inh -1.
Clc1ccc(/C=C/c2ncc3ccccn23)cc1 was read as CaV13 FRET inh -2, Hck-Nef inh 26, RanGTP-Impb inh 24* and YIC counter 2.5*.
Screening COCCOC(=O)C1=C(C)NC(=O)NC1c1cccc2ccccc12 (stereo unspecified) returned CaV13 FRET inh -5, RanGTP-Impb inh 22* and YIC counter >50.

Screening results: PubChem BioAssay, several laboratories
